The record followed here is ChEMBL document CHEMBL5143748, “Quinolines and Oxazino-quinoline Derivatives as Small Molecule GLI1 Inhibitors Identified by Virtual Screening” (ACS Med Chem Lett, 2022).

One experiment concerns Daoy. Description: Antiproliferative activity against human DaOY cells assessed as reduction in cell viability incubated for 72 hrs by trypan blue or crystal violet staining based assay. It counts as functional. In a few lines:
(§1)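 IC50 in micromolar, fitted from triplicate experiments in human melanoma A375 and medulloblastoma DAOY cells.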

The next experiment concerns NIH3T3. The experiment in a line: Inhibition of hedgehog signalling in SAG-induced mouse NIH3T3 cells assessed as decrease in GLI1 protein expression level at 1 uM for 48 hrs by Western blot analysis. It is filed as cell-based. In a few lines:
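Murine NIH3T3 cells, endogenous Hh pathway activated with the SMO agonist SAG (100 nM), co-treated with compound (1 μM), DMSO vehicle or GANT61 (5 μM) for 48 h. Endogenous GLI1 detected by Western blot with HSP90 as loading control. Reduction graded qualitatively, e.g. "+" weak, "NA" not affected.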
A general note: In western blotting, separated proteins are transferred to a membrane and probed.

The test system of a further experiment is A-375. Description: Antiproliferative activity against human A375 cells assessed as reduction in cell viability incubated for 72 hrs by trypan blue or crystal violet staining based assay. The conditions noted are these: A-375, 72 h. It is filed as functional. An outline of the steps:
as §1

The source made the active and inactive calls. The calls are words filed in the database; no cut-off is given here.

On to `Fc1cnc2c3c(ccc2c1)CN(C1CCCCC1)CO3`, for which the IC50 (usually the concentration that inhibits the measured activity by half) in the experiment on Daoy was found to be 300 nM; in the experiment on A-375, 500 nM. In the experiment with NIH3T3, the inhibition entry is “Active”.
For `CCCC(=O)NC(c1ccc(OC)c(OC)c1)c1ccc2cccnc2c1O` (stereo not given), in that order: 110 nM, 130 nM and “Active”.
For `c1cnc2c3c(ccc2c1)CN(C1CCCCCC1)CO3`, in that order: 1200 nM, 880 nM and “Active”.
For `COc1ccc(CN2COc3c(ccc4cccnc34)C2)cc1`, in that order: 870 nM, 580 nM and “Active”.
Consider `CCCCC(=O)NC(c1ccc(Cl)c(Cl)c1)c1ccc2cccnc2c1O` (stereo not given), for which the IC50 is 100 nM in the experiment with Daoy and 320 nM in the experiment with A-375. The inhibition result with NIH3T3 is “Active”.
For `Oc1c(C(NCCc2ccccc2)c2ccc(Cl)cc2Cl)ccc2cccnc12` (stereo not given), in that order: 150 nM, 190 nM and “Active”.
For `CCCC(=O)NC(c1ccc(C(C)C)cc1)c1cc(Cl)c2cccnc2c1O` (stereo not given), in that order: 90 nM, 120 nM and “Active”.
For the compound `CCCC(=O)NC(c1ccccc1Cl)c1cc(Cl)c2cccnc2c1O` (stereo not given), the concentration for half-maximal inhibition (IC50) in the experiment on Daoy and in the experiment on A-375 was 100 nM in each case. The inhibition entry with NIH3T3 was “Active”.
Regarding `Clc1cnc2c3c(ccc2c1)CN(CCCN1CCOCC1)CO3`, the IC50 with Daoy turned out to be 1200 nM; in the experiment with A-375, 150 nM. In the experiment with NIH3T3, the inhibition result is “Active”.
For `c1ccc(CCN2COc3c(ccc4cccnc34)C2)cc1`, in that order: 190 nM, 130 nM and “Active”.
For `O=C(NC(c1ccc(Cl)cc1Cl)c1ccc2cccnc2c1O)C1CCCCC1` (stereo not given), in that order: 240 nM, 1010 nM and “Active”.
For `CCCCOc1ccnc2c(O)c(CNC(=O)C3CCCCC3)ccc12`, in that order: 510 nM, 540 nM and “Active”.
Consider `CCCCC(=O)NC(c1cc(Cl)cc(Cl)c1)c1ccc2cccnc2c1O` (stereo not given), for which the IC50 worked out at 140 nM with Daoy and 90 nM in the experiment on A-375. For the same compound, the inhibition entry in the experiment with NIH3T3 is “Active”.
For `CCCC(=O)NC(c1ccc(Cl)cc1Cl)c1ccc2cccnc2c1O` (stereo not given), in that order: 190 nM, 110 nM and “Active”.
For `CCCC(=O)NC(c1ccc(C)cc1)c1cc(Cl)c2cccnc2c1O` (stereo not given), in that order: 100 nM, 120 nM and “Active”.
For `O=C(NCc1ccc2cccnc2c1O)C1CCCCC1`, in that order: 720 nM, 910 nM and “Active”.
For `CCCC(=O)NC(c1ccc(N(CC)CC)cc1)c1cc(Cl)c2cccnc2c1O` (stereo not given), the IC50 was 100 nM in the experiment on Daoy and 130 nM with A-375. The inhibition result with NIH3T3 is “Active”.
For `COc1ccc(C(NC(C)=O)c2cc(Cl)c3cccnc3c2O)cc1OC` (stereo not given), in that order: 210 nM, 110 nM and “Active”.
For `CCCCC(=O)NC(c1ccc(Cl)cc1)c1ccc2cccnc2c1O` (stereo not given), in that order: 330 nM, 710 nM and “Active”.
For `CCCCC(=O)NC(c1ccc(Cl)cc1Cl)c1ccc2cccnc2c1O` (stereo not given), in that order: 150 nM, 1120 nM and “Active”.
For `CCCC(=O)NC(c1ccc(Cl)cc1)c1cc(Cl)c2cccnc2c1O` (stereo not given), the results for the IC50 in the experiment on Daoy and with A-375 were 100 nM and 120 nM, respectively.
For the compound `Fc1cnc2c3c(ccc2c1)CN(CCc1ccccc1)CO3`, the IC50 was 1400 nM in the experiment on Daoy and 1100 nM in the experiment on A-375. Besides, the inhibition result in the experiment with NIH3T3 was “Active”.
For `c1ccc2c(c1)CCCC2N1COc2c(ccc3cccnc23)C1` (stereo not given), in that order: 600 nM, 300 nM and “Active”.
For `Oc1c(CNCCc2ccccc2)ccc2cccnc12`, in that order: 330 nM, 390 nM and “Active”.
For `COc1ccc(C(NC(=O)C(C)C)c2cc(Cl)c3cccnc3c2O)cc1OC` (stereo not given), in that order: 100 nM, 130 nM and “Active”.
For `c1cnc2c3c(ccc2c1)CN(C1CCCCC1)CO3`, the values for the IC50 in the experiment on Daoy and in the experiment on A-375 were 500 nM and 300 nM, respectively. Besides, the inhibition entry with NIH3T3 was “Active”.
For `C1=C(CCN2COc3c(ccc4cccnc34)C2)CCCC1`, in that order: 230 nM, 120 nM and “Active”.
For `O=C(NC(c1ccc(Cl)cc1Cl)c1ccc2cccnc2c1O)C1CCCC1` (stereo not given), in that order: 150 nM, 320 nM and “Active”.
For `O=C(NCc1ccc2c(OCc3ccccc3)ccnc2c1O)C1CCCCC1`, in that order: 260 nM, 550 nM and “Active”.
As to `CCCC(=O)NC(c1ccccc1)c1cc(Cl)c2cccnc2c1O` (stereo not given), the IC50 in the experiment with Daoy worked out at 110 nM; in the experiment with A-375 it was 130 nM.
On to `c1cnc2c3c(ccc2c1)CN(CC1CCCCC1)CO3`, for which the figures for the IC50 in the experiment on Daoy and in the experiment with A-375 were 1000 nM and 380 nM, respectively. The inhibition result with NIH3T3 is “Active”.
For the compound `CCCCN1COc2c(ccc3cc(Cl)cnc23)C1`, the IC50 with Daoy was 380 nM; in the experiment on A-375, 490 nM. Also, in the experiment on NIH3T3, the inhibition entry was “Active”.
For `CC1CCC(N2COc3c(ccc4cccnc34)C2)CC1` (stereo not given), in that order: 550 nM, 420 nM and “Active”.
For `c1cnc2c3c(ccc2c1)CN(C1CCCCCCC1)CO3`, in that order: 290 nM, 280 nM and “Active”.
